SMILES strings stand for the structures. A value given as a limit tells only on which side of the number the result lay.

Our source for the IC50, Selectivity index and CC50 values is ChEMBL document CHEMBL1135916, “Design, synthesis, and structure-activity relationship of pyridyl imidazolidinones: a novel class of potent and selective human enterovirus 71 inhibitors” (J Med Chem, 2002).

Series [1] relates to Coxsackievirus. The series can be described thus: Inhibition concentration against coxsackie virus B6. Type of series: functional, organism-based. An outline of the steps:
(§1)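 Plaque reduction on Vero cell monolayers infected to give about 50-100 plaques per monolayer in virus control; test compound diluted into agar-medium overlay; 96 h at 35 °C, crystal violet staining, plaques counted. […] Triplicate well means, at least two experiments.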

Series [2] concerns Coxsackievirus. In words: Inhibition concentration against coxsackie virus A10. The class given is functional, organism-based. The essentials: as §1
The subject of another series is Enterovirus A71. In words: Inhibition concentration against EV-71. Type of series: functional, organism-based. The conditions noted are these: Enterovirus A.
Series [3] can be described thus: Selectivity index (RD/EV71) of the compound. Type of series: functional.
Series [4] deals with Enterovirus. In words: Inhibition concentration against EV-71 (BrCR) genotype A. The class given is functional, organism-based. An outline of the steps: as §1
Series [5] can be described thus: Selectivity index (D551/EV71) of the compound. The class given is functional.
The subject of a further series is Human alphaherpesvirus 2. The series can be described thus: Inhibition concentration against herpes simplex virus. The class given is functional, organism-based. The essentials: as §1
The subject of series [6] is unidentified influenza virus. In words: Inhibition concentration against influenza B […]. Type of series: functional, organism-based. An outline of the steps: (§2)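 Plaque reduction assay on Vero cell monolayers. Virus was added at a dose giving about 50-100 plaques per monolayer in virus controls. Compound was diluted into the agar-medium overlay, tested up to 25 µM. Plates were incubated 96 h at 35 °C, stained with crystal violet, and plaques counted.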

The test system of series [7] is unidentified influenza virus. In words: Inhibition concentration against influenza A (WSN). The class given is functional, organism-based. An outline of the steps:
as §2

For series [8], the system named is Enterovirus. In words: Inhibition concentration against EV-71 (2231) genotype C. The class given is functional, organism-based. An outline of the steps: as §1
The nature of series [9]: (§3) Cytotoxicity against human rhabdomyosarcoma (RD) cells. The class given is functional. The note with it: Homo sapiens, RD.
In series [10] the test system is Coxsackievirus. In words: Inhibition concentration against coxsackie virus B2. The class given is functional, organism-based. The essentials: as §1
The test system of series [11] is Coxsackievirus. In words: Inhibition concentration against coxsackie virus B1. Type of series: functional, organism-based. The essentials: as §1
The subject of series [12] is Coxsackievirus. In words: Inhibition concentration against coxsackie virus A24. Type of series: functional, organism-based. The essentials: as §1
Series [13] concerns Enterovirus. The series can be described thus: Inhibition concentration against echovirus 29. The class given is functional, organism-based. An outline of the steps:
as §1

Series [14] relates to Enterovirus. In words: Inhibition concentration against echovirus 9. Type of series: functional, organism-based. An outline of the steps: as §1
In series [15] the test system is Coxsackievirus. The series can be described thus: Inhibition concentration against coxsackie virus B5. The class given is functional, organism-based. The essentials:
as §1

Series [16] concerns Coxsackievirus. The series can be described thus: Inhibition concentration against coxsackie virus A9. The class given is functional, organism-based. The essentials:
as §1

In series [17] the test system is Enterovirus. In words: Inhibition concentration against human rhinovirus 14. The class given is functional, organism-based. An outline of the steps: as §1
Series [18] deals with Enterovirus. In words: Inhibition Concentration against enterovirus 68. Type of series: functional, organism-based. An outline of the steps: as §1
Series [19] concerns Coxsackievirus. In words: Inhibition concentration against coxsackie virus A16. Type of series: functional, organism-based. The essentials:
as §1

The subject of series [20] is Coxsackievirus. In words: Inhibition concentration against coxsackie virus B3. The class given is functional, organism-based. An outline of the steps:
as §1

The nature of series [21]: Cytotoxicity against human normal skin fibroblast (D551) cells. The class given is cell-based. The conditions noted are these: D551 normal skin fibroblast cells. The essentials:
(§4)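 Test compound at various concentrations added to D551 (human normal skin fibroblast), WI38 (human normal lung fibroblast) or RD cells; incubated 96 h at 37 °C; cells harvested and viable cells counted by trypan blue staining. Triplicate, at least twice.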

Series [22] relates to Enterovirus. The series can be described thus: Inhibition concentration against EV-71 (1743) genotype B. Type of series: functional, organism-based. An outline of the steps:
as §1

Series [23] can be described thus: Cytotoxicity against human normal skin fibroblast (W138) cells. The class given is cell-based. The conditions noted are these: W138 normal skin fibroblast cells. The essentials:
as §4

Series [24] relates to Enterovirus. In words: Inhibition concentration against human rhinovirus 2. The class given is functional, organism-based. The essentials: as §1
Series [25] concerns Enterovirus. The series can be described thus: Inhibition concentration against EV-71 (2086) genotype C. The class given is functional, organism-based. The essentials: as §1
A short description of series [26]: Selectivity index (W138/EV71) of the compound. Type of series: functional.
The test system of series [27] is Coxsackievirus. In words: Inhibition concentration against coxsackie virus B4. The class given is functional, organism-based. The essentials:
as §1

Series [28] is described as follows: as §3. Type of series: functional. An outline of the steps: as §4
Series [29] in a line: selectivity index of the compound. Type of series: functional.

`O=C1N(CCCCCCOc2ccc(Br)cc2)CCN1c1ccncc1`: the half-inhibitory concentration (IC50) in the series with Coxsackievirus [1] was greater than 25 µM; in the series with Coxsackievirus [2], 5.88 µM; in the series with Enterovirus A71, 0.35 µM; in the series on Enterovirus [4] it was 1.26 µM; in the series with Human alphaherpesvirus 2, greater than 25 µM; in series [6] it was greater than 25 µM. Moreover, the IC50 in series [7] was greater than 25 µM; with Enterovirus [8], 1.15 µM; in the series with Coxsackievirus [10], greater than 25 µM; in the series on Coxsackievirus [11], 5.1 µM; in the series on Coxsackievirus [12] it was 0.55 µM; in the series with Enterovirus [13], greater than 25 µM. Also, the IC50 in the series with Enterovirus [14] was 2.82 µM; in the series on Coxsackievirus [15], greater than 25 µM; in the series on Coxsackievirus [16], 0.77 µM; in the series on Enterovirus [17], 11.6 µM; in the series with Enterovirus [18], 2.13 µM; in the series on Coxsackievirus [19], greater than 25 µM. In addition, the IC50 in the series on Coxsackievirus [20] was greater than 25 µM; with Enterovirus [22] it was 0.6 µM; in the series with Enterovirus [24] it was greater than 25 µM; in the series with Enterovirus [25], 0.31 µM; with Coxsackievirus [27] it was greater than 25 µM. The Selectivity index is greater than 71 in series [3], 148 in series [5] and 161 in series [26]. The CC50 is greater than 25 µM in [9], 46 µM in series [21] and 50 µM in series [23].

On to `O=C1N(CCCCCCOc2ccc(-c3cccs3)cc2)CCN1c1ccncc1`, for which, in the series with Enterovirus A71, half-maximal inhibition (IC50) was put at 0.3 µM. Moreover, the values for the Selectivity index in series [3], in [5] and in series [29] were greater than 83, 153 and 200, respectively. Besides, the CC50 is greater than 25 µM in series [28], 46 µM in series [21] and 60 µM in series [23].

As usually defined, the IC50 is the concentration that inhibits the measured activity by half. Read a low IC50 as higher potency. The CC50 is the concentration at which the toxic effect on the cells reaches its halfway point. Low values mean greater toxicity to the cells, high ones lower toxicity to the cells.
